According to ChEMBL document CHEMBL4699629, “N-Hydroxyformamide LpxC inhibitors, their in vivo efficacy in a mouse Escherichia coli infection model, and their safety in a rat hemodynamic assay” (Bioorg Med Chem, 2020):
In brackets after ≈: the same amount, converted by molar mass.

Experiments:
Escherichia coli [1] = experiment: Antibacterial activity against Escherichia coli ATCC 25922 assessed as bacterial growth inhibition by CLSI based broth microdilution method; type: functional
Procedure, shortened: (§1)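 CLSI broth microdilution determination of MIC.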

[2] = Displacement of fluorescent ligand from Escherichia coli LpxC measured after 30 mins by fluorescence anisotrophy assay
Procedure, shortened: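 Well mixes of 2 nM ligand C ± 12.5 nM E. coli LpxC; inhibitor two-fold dilutions 10 µM to […]; 30 min ambient, anisotropy 540/590 nm; % inhibition vs no-enzyme min; Hill fit for IC50; artifact correction at high concentrations.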

[3] = target: T1, UDP-3-O-acyl-N-acetylglucosamine deacetylase (Pseudomonas aeruginosa (strain ATCC 15692 / PAO1 / 1C / PRS 101 / LMG12228), UniProt P47205); experiment: Displacement of fluorescent ligand from Pseudomonas aeruginosa LpxC measured after 30 mins by fluorescence anisotrophy assay
T1 sequence (P47205 whole entry): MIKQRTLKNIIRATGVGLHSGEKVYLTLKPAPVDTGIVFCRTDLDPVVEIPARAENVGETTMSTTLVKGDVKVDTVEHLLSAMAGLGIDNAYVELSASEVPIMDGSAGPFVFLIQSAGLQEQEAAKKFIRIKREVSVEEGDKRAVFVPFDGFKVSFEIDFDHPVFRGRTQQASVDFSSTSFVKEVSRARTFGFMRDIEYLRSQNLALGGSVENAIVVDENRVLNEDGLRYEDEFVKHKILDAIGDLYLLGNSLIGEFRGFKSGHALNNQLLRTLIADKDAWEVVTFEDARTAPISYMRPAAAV

Klebsiella pneumoniae = experiment: Antibacterial activity against Klebsiella pneumoniae ATCC 700603 assessed as bacterial growth inhibition by CLSI based broth microdilution method; type: functional; procedure, shortened: as §1
Pseudomonas aeruginosa = experiment: Antibacterial activity against Pseudomonas aeruginosa PAO1 assessed as bacterial growth inhibition by CLSI based broth microdilution method; type: functional; procedure, shortened: as §1
[4] = Chemical stability of the compound; type: physicochemical
[5] = Solubility of the compound in 2.5% dextrose in sodium acetate buffer at pH 5; type: physicochemical
[6] = Cmax in mouse at 200 mg/kg, sc; type: ADME, organism-based; set-up: route subcutaneous, dose 200 mg/kg; conditions: in vivo
[7] = Observed clearance in mouse at 200 mg/kg, sc; type: ADME, organism-based; conditions: in vivo
[8] = Ratio of fAUC in mouse at 200 mg/kg, sc to MIC for antibacterial activity against Escherichia coli ARC6599 infected in cyclophosphamide-induced CD-1 mouse model of neutropenic thigh infection; type: ADME, organism-based; conditions: in vivo
Escherichia coli [9] = experiment: Antibacterial activity against Escherichia coli ARC6599 infected in cyclophosphamide-induced CD-1 mouse model of neutropenic thigh infection assessed as log10 reduction in CFU at 200 mg/kg, sc qd administered 2 hrs post-infection and measured after 24 hrs; type: functional
Procedure, shortened: (§2)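 Female CD-1 mice made neutropenic with cyclophosphamide IP, 150 mg/kg day -4 and 100 mg/kg day -1. Saline suspension from overnight plate, OD625 0.13, diluted; 100 µL i.m. into both rear thighs (actual 7.6×10^5 CFU/thigh). Dosing began 2 h post-infection, s.c. at 20 mL/kg in 5% DMSO plus 2.5% dextrose/20 mM acetate ([…]); 3 mice/group. Thighs harvested 26 h post-infection, homogenized in 2 mL saline, plated; mean and SD of log CFU.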

[10] = AUC in mouse at 200 mg/kg, sc; type: ADME, organism-based; set-up: dose 200 mg/kg; conditions: in vivo
Escherichia coli [11] = experiment: Antibacterial activity against Escherichia coli ARC6599 infected in cyclophosphamide-induced CD-1 mouse model of neutropenic thigh infection assessed as log10 reduction in CFU at 200 mg/kg, sc bid administered 2 hrs post-infection and measured after 24 hrs; type: functional; procedure, shortened: as §2
[12] = Protein binding in rat plasma assessed as unbound fraction after 7 hrs by LC-MS/MS-based rapid equilibrium dialysis method; type: ADME, cell-free
Procedure, shortened: (§3)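 Rapid equilibrium dialysis: plasma spiked to 5 µM final, dialysed against PBS at 37 °C for 7 h with 400 rpm shaking; both chambers protein-precipitated with acetonitrile/0.1% formic acid containing carbutamide internal standard, quantified by LC-MS/MS. fu = buffer/sample peak area ratio; recovery accepted between 70 and 130%.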

[13] = Clearance in Sprague-Dawley rat at 90 mg/kg, iv administered as single bolus dose by HPLC analysis; type: ADME, organism-based; conditions: in vivo
Procedure, shortened: (§4)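 Fasted male Sprague-Dawley rats given one IV tail-vein slow-push bolus of compound formulated at 90 mg/mL in 2.5% dextrose/20 mM acetate pH 5, 1 mL/kg; saphenous blood at selected times into K2EDTA for plasma.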

Acetylcholinesterase = Acetylcholinesterase (Homo sapiens, UniProt P22303); experiment: Inhibition of human AchE expressed in HEK293 cells using acetylthiocholine as substrate by Ellman's method
Procedure, shortened: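 Purified recombinant enzyme in 0.1 M sodium phosphate pH 7.4 with 0.01% Triton X-100. Two-fold inhibitor dilutions from 300 µM to 0.29 µM plus zero, each held at 3% DMSO. Acetylthiocholine and Ellman's reagent added as a solution of 1.2 mM each; reaction started with 0.006 U/mL enzyme solution. A412 read every minute for 1 h, with a no-enzyme blank subtracted. Initial slopes give % inhibition; IC50 from a Hill-equation fit.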

[14] = Protein binding in mouse plasma assessed as unbound fraction after 7 hrs by LC-MS/MS-based rapid equilibrium dialysis method; type: ADME, cell-free; procedure, shortened: as §3
[15] = Volume of distribution in mouse at 200 mg/kg, sc; type: ADME, organism-based; conditions: in vivo
[16] = Volume of distribution at steady state in Sprague-Dawley rat at 90 mg/kg, iv administered as single bolus dose by HPLC analysis; type: ADME, organism-based; conditions: in vivo, read-out: Vdss; procedure, shortened: as §4
Escherichia coli [17] = experiment: Antibacterial activity against Escherichia coli ARC6599 infected in sc dosed cyclophosphamide-induced CD-1 mouse model of neutropenic thigh infection assessed as reduction in CFU administered 2 hrs post-infection and measured after 24 hrs; type: functional, organism-based; procedure, shortened: as §2

Chain of Acetylcholinesterase (P22303 whole entry): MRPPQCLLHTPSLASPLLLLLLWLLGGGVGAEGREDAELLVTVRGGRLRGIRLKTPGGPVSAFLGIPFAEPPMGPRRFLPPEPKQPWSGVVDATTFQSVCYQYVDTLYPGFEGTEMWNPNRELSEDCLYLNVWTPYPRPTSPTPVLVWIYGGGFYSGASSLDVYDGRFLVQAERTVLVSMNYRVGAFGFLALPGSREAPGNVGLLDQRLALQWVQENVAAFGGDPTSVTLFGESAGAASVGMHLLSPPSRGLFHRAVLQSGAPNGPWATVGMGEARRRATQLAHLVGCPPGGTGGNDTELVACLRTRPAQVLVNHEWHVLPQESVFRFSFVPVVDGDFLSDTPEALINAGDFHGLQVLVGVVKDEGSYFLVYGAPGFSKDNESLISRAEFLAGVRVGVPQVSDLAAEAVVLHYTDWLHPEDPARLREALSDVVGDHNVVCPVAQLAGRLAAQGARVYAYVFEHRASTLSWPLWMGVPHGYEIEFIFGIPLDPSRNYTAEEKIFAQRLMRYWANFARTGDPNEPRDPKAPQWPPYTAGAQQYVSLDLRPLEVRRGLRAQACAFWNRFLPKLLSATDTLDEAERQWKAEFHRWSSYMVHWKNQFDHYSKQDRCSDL

Compound | MIC (Escherichia coli [1]) | IC50 [2] | IC50 [3] | also measured
O=CN(O)CCn1ncc2cc(C#Cc3ccc(CN4CCOCC4)cc3)ccc21 | 4 µg/mL (≈ 9.89 µM) | 28 nM | 64 nM | –
O=CN(O)CCc1nnn2cc(C#Cc3ccc(CN4CCOCC4)cc3)ccc12 | 4 µg/mL (≈ 9.87 µM) | 15 nM | 37 nM | –
CCC(Cn1nnc2cc(C#Cc3ccc(CN4CCOCC4)cc3)ccc21)N(O)C=O (stereo not drawn) | 1 µg/mL (≈ 2.31 µM) | < 10 nM | 2.4 nM | –
O=C(CNC(=O)c1ccc(C#Cc2ccc(CN3CCOCC3)cc2)cc1)NO | 16 µg/mL (≈ 40.7 µM) | 21 nM | 63 nM | MIC (Klebsiella pneumoniae): > 64 µg/mL; MIC (Pseudomonas aeruginosa): 64 µg/mL (≈ 163 µM)
CC(Cn1nnc2cc(C#Cc3ccc(CN4CCOCC4)cc3)ccc21)N(O)C=O (stereo not drawn) | 2 µg/mL (≈ 4.77 µM) | – | 14 nM | –
O=CN(O)CCc1nnc2cc(C#Cc3ccc(CN4CCOCC4)cc3)ccn12 | 16 µg/mL (≈ 39.5 µM) | 54 nM | 280 nM | –
CS[C@@H](Cn1nnc2cc(C#Cc3ccc(CN4CC5(C4)C[S+]([O-])C5)cc3)ccc21)N(O)C=O.O=C(O)C(F)(F)F | – | – | – | solubility [5]: > 200 mg/mL
O=CN(O)CCn1ccc2nc(C#Cc3ccc(CN4CCOCC4)cc3)ccc21 | 32 µg/mL (≈ 79.1 µM) | 170 nM | 1000 nM | –
C[C@@H](O)[C@H](NC(=O)c1ccc(C#Cc2ccc(CN3CCOCC3)cc2)cc1)C(=O)NO | 0.13 µg/mL (≈ 0.297 µM) | < 10 nM | – | MIC (Klebsiella pneumoniae): 2 µg/mL (≈ 4.57 µM); MIC (Pseudomonas aeruginosa): 1 µg/mL (≈ 2.29 µM)
CCC(Cc1n[nH]c2cc(C#Cc3ccc(CN4CCOCC4)cc3)ccc12)N(O)C=O (stereo not drawn) | 4 µg/mL (≈ 9.25 µM) | 19 nM | 10 nM | MIC (Klebsiella pneumoniae): > 64 µg/mL; MIC (Pseudomonas aeruginosa): > 64 µg/mL
O=CN(O)CCn1ccc2cc(C#Cc3ccc(CN4CCOCC4)cc3)ncc21 | 64 µg/mL (≈ 158 µM) | 740 nM | 1000 nM | –
CS[C@@H](Cn1nnc2cc(C#Cc3ccc(CN4CCOCC4)cc3)ccc21)N(O)C=O | 0.13 µg/mL (≈ 0.288 µM) | < 10 nM | < 1 nM | MIC (Klebsiella pneumoniae): 4 µg/mL (≈ 8.86 µM); Cmax [6]: 21500 ng/mL; CL [7]: 80 mL/min/kg; fAUC/MIC [8]: 104; Activity (Escherichia coli [9]): 2 log10CFU; AUC [10]: 34800 ng·h/mL; Activity (Escherichia coli [11]): >3.2 log10CFU; fraction unbound at 7 h [12]: 0.03; clearance [13]: 33.3 mL/min/kg; IC50 (Acetylcholinesterase): 3500 nM; MIC (Pseudomonas aeruginosa): 4 µg/mL (≈ 8.86 µM); fraction unbound at 7 h [14]: 0.09; Vd [15]: 10.1 L/kg; Vd [16]: 0.58 L/kg; Activity (Escherichia coli [17]): Dose-dependent effect
O=CN(O)CCN1C(=O)Cc2cc(C#Cc3ccc(CN4CCOCC4)cc3)ccc21 | 4 µg/mL (≈ 9.54 µM) | 25 nM | 170 nM | –
CSC(Cn1nnc2cc(C#Cc3ccc(CN4CCOCC4)cc3)ccc21)N(O)C=O (stereo not drawn) | 0.25 µg/mL (≈ 0.554 µM) | < 10 nM | 1.3 nM | –
CCOC(Cn1nnc2cc(C#Cc3ccc(CN4CCOCC4)cc3)ccc21)N(O)C=O (stereo not drawn) | 2 µg/mL (≈ 4.45 µM) | 22 nM | 41 nM | Stabilty [4]: Unstable

The next lines start with results.

MIC (Escherichia coli [1]) | IC50 [2] | IC50 [3] | Compound | also measured
0.5 µg/mL (≈ 1.07 µM) | < 10 nM | 5.4 nM | CCSC(Cn1nnc2cc(C#Cc3ccc(CN4CCOCC4)cc3)ccc21)N(O)C=O (stereo not drawn) | –
2 µg/mL (≈ 4.96 µM) | 10 nM | 45 nM | O=CN(O)CCn1ccc2cc(C#Cc3ccc(CN4CCOCC4)cc3)ccc21 | –
0.25 µg/mL (≈ 0.574 µM) | < 10 nM | 7.3 nM | COC(Cn1nnc2cc(C#Cc3ccc(CN4CCOCC4)cc3)ccc21)N(O)C=O (stereo not drawn) | Stabilty [4]: Unstable
1 µg/mL | < 10 nM | 2.5 nM | CC[C@@H]([C@@H](CC(C)O)c1n[nH]c2cc(C#Cc3ccc(CN4CCOCC4)cc3)ccc12)N(O)C=O (mixture of isomers) | MIC (Klebsiella pneumoniae): 32 µg/mL; MIC (Pseudomonas aeruginosa): 16 µg/mL
16 µg/mL (≈ 39.6 µM) | 82 nM | 1100 nM | O=CN(O)CCn1cnc2cc(C#Cc3ccc(CN4CCOCC4)cc3)ccc21 | –
2 µg/mL (≈ 4.59 µM) | 42 nM | 61 nM | O=CN(O)C(CO)Cn1nnc2cc(C#Cc3ccc(CN4CCOCC4)cc3)ccc21 (stereo not drawn) | –
4 µg/mL (≈ 8.86 µM) | 41 nM | 21 nM | CS[C@H](Cn1nnc2cc(C#Cc3ccc(CN4CCOCC4)cc3)ccc21)N(O)C=O | –
32 µg/mL (≈ 84.6 µM) | 21 nM | 63 nM | O=CN(O)CCCc1ccc(C#Cc2ccc(CN3CCOCC3)cc2)cc1 | –
4 µg/mL (≈ 9.87 µM) | 20 nM | 44 nM | O=CN(O)CCn1nnc2cc(C#Cc3ccc(CN4CCOCC4)cc3)ccc21 | –
